From ChEMBL document CHEMBL4308830, “Design, Synthesis, and Characterization of 4-Undecylpiperidine-2-carboxamides as Positive Allosteric Modulators of the Serotonin (5-HT) 5-HT2C Receptor” (J Med Chem, 2018) come the findings set out here.

As usually defined, the Vdss is the apparent volume that relates the amount in the body to the concentration in plasma or blood. What is called inhibition is the percentage by which the read-out fell short of the control. As a reminder, the Cmax is the maximum level reached in the sampled fluid or tissue. As a reminder, the Emax is the maximal effect, on the per cent scale that the assay sets.

The subject of data set [1] is Rattus norvegicus. Description: Increase in WAY163909-induced suppression of spontaneous locomotor activity in Sprague-Dawley rat assessed as reduction in total ambulation at 5 mg/kg, ip cotreated with WAY163909 at 15 mins post 5-HT2C antagonist SB242084 treatment measured for 30 mins. It counts as functional, organism-based. In a few lines:
(§1)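 Rats (n = 9–10/group) received SB242084 (1 mg/kg ip) or vehicle (8% 2-hydroxypropyl-β-cyclodextrin) 15 min before ip WAY163909 (1 mg/kg) plus compound (5 mg/kg). They were placed in monitors immediately; ambulations and vertical activity were totalled over 30 min. Analysis: ANOVA with Bonferroni comparisons.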

Data set [2] relates to Rattus norvegicus. Description: Effect on inactive lever presses in Sprague-Dawley rat at 1 mg/kg, ip administered as single dose 15 mins prior to self administration of cocaine. It counts as organism-based. Particulars: in vivo, 0.25 h. In a few lines:
(§2)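 Catheterized male Sprague–Dawley rats self-administered cocaine (0.75 mg/kg/infusion iv, each paired with light/pump cue) in 14 daily 180 min sessions, reaching FR5 stability. After 24 h they received saline (1 mL/kg ip) or compound (1 mg/kg ip) 15 min before a cue reactivity test.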

Data set [3] in a line: Volume of distribution at steady state in Sprague-Dawley rat at 5 mg/kg, iv administered as single dose. Particulars: in vivo. It counts as ADME, organism-based.
Data set [4] can be described thus: Oral bioavailability in Sprague-Dawley rat at 10 mg/kg administered as single dose. In kind it is ADME, organism-based. The following applies: in vivo.
For data set [5], the system named is Rattus norvegicus. Description: Suppression of spontaneous locomotor activity in Sprague-Dawley rat assessed as reduction in total vertical activity at 5 mg/kg, ip administered as single dose measured for 30 mins. In kind it is functional, organism-based. In a few lines:
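Male Sprague–Dawley rats naive to activity monitors (n = 7–8/group) received saline (1 mL/kg ip) or compound (0.5, 1 or 5 mg/kg ip) immediately before testing. Ambulations and vertical counts were taken in 5 min bins for 90 min and totalled over the first 30 min. Analysis: one-way ANOVA with Dunnett's comparisons to vehicle.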

A short description of data set [6]: Clearance in Sprague-Dawley rat at 5 mg/kg, iv administered as single dose. Particulars: in vivo. In kind it is ADME, organism-based.
The subject of data set [7] is Rattus norvegicus. Kind of data set: Increase in WAY163909-induced suppression of spontaneous locomotor activity in Sprague-Dawley rat assessed as reduction in total vertical activity at 5 mg/kg, ip cotreated with WAY163909 at 15 mins post 5-HT2C antagonist SB242084 treatment measured for 30 mins. It counts as functional, organism-based. In a few lines:
as §1

Data set [8] in a line: Terminal half life in Sprague-Dawley rat at 5 mg/kg, iv administered as single dose. The following applies: in vivo. In kind it is ADME, organism-based.
Data set [9] addresses Alpha-2B adrenergic receptor (Homo sapiens) (UniProt P18089). Kind of data set: Displacement of [3H]-rauwolscine from recombinant human alpha-2B adrenergic receptor expressed in HEKT cell membranes at 10 uM after 90 mins by scintillation counting method relative to control. The gist of the method:
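Single-concentration screen at 10 μM test compound, each target labelled with the radioligand given in the line. The read-out is mean % inhibition of specific radioligand binding (n = 4). Targets above 50% inhibition went on to full competition isotherms, and Ki came from best-fit IC50 by the Cheng–Prusoff equation.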

For data set [10], the target named is 5-HT2B receptor (Homo sapiens, UniProt P41595). Kind of data set: Displacement of [3H]-LSD from recombinant human 5-HT2BR expressed in HEK cell membranes at 10 uM after 90 mins by scintillation counting method relative to control. The following applies: probe [3H]-LSD. (Displacement assays read how much labelled ligand stays bound in the presence of the test substance.)

In data set [11] the target is T1, 5-hydroxytryptamine receptor 2C (Homo sapiens) (UniProt P28335).
T1 sequence (whole entry): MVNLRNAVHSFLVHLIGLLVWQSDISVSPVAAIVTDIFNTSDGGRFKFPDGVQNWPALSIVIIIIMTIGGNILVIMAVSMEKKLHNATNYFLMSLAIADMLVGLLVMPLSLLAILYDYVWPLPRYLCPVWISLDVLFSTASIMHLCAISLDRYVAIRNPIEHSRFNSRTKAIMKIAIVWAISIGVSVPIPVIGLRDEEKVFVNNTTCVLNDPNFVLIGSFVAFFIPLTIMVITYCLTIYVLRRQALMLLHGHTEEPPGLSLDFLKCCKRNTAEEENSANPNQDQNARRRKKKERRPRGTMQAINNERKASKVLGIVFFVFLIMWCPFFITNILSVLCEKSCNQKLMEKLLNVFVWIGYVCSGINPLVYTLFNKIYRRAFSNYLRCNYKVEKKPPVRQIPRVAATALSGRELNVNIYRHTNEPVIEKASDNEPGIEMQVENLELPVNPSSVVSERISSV
Kind of data set: Positive allosteric modulation of human 5-HT2CR expressed in CHO cells assessed as increase in 5-HT-induced intracellular calcium release at 0.000001 to 1 uM preincubated for 15 mins followed by 5-HT addition by calcium-4 dye based FLIPR assay. In kind it is functional, cell-based. In a few lines:
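CHO cells stably expressing human unedited (INI) 5-HT2CR, passages 6–16, grown at 37 °C in medium with 5% FBS and hygromycin. Plated cells were serum-starved 3 h, then loaded 60 min at 37 °C plus 15 min at room temperature with Calcium 4 dye and 2.5 mM probenecid in HBSS pH 7.4. Compound (1 pM, 1 nM, 1 μM) was added 15 min before 5-HT (10 pM–10 μM), and fluorescence peak height was read.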
On the technique in general: Calcium flux is commonly read through the fluorescence of an indicator in the cells.

Data set [12] deals with CHO. Description: Cytotoxicity against CHO cells at 0.1 to 1000 nM after 1 hrs by LDH release assay. In kind it is cell-based, Cricetulus griseus. The following applies: chinese hamster, 1 µM. The gist of the method: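 Lactate dehydrogenase release assay for cytotoxicity, compounds tested at 0.1 nM and 1 μM.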
A short description of data set [13]: Cmax in Sprague-Dawley rat at 10 mg/kg, po administered as single dose. In kind it is ADME, organism-based. Also noted: dose 10 mg/kg, route oral. The following applies: in vivo.
Data set [14] concerns the target 5-hydroxytryptamine receptor 6 (Homo sapiens) (UniProt P50406). Kind of data set: Displacement of [3H]-LSD from recombinant human 5-HT6R expressed in HEK cell membranes at 10 uM after 90 mins by scintillation counting method relative to control.
Data set [15] deals with Rattus norvegicus. Kind of data set: Drug discrimination in WAY163909-trained Sprague-Dawley rat assessed as increase in WAY163909-appropriate lever responding at 1 mg/kg, ip co-treated with WAY163909 15 mins prior to test relative to control. It counts as functional.
Data set [16] concerns Rattus norvegicus. Kind of data set: Reduction in cocaine cue reactivity in Sprague-Dawley rat assessed as decrease in active lever presses at 1 mg/kg, ip administered as single dose 15 mins prior to self administration of cocaine. In kind it is functional, organism-based. The gist of the method:
as §2

The subject of data set [17] is Rattus norvegicus. Description: Drug discrimination in WAY163909-trained Sprague-Dawley rat assessed as increase in WAY163909-appropriate lever responding at 0.5 mg/kg, ip treated 15 mins prior to test relative to control. It counts as functional. In a few lines:
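Water-restricted male Sprague–Dawley rats were trained to discriminate WAY163909 (0.75 mg/kg ip, 15 min pretreatment) from saline under FR20, to a criterion of ≥80% correct for 10 sessions. Test doses were given ip 15 min before test: compound alone (0.125–1.0 mg/kg) or compound 0.5 mg/kg plus WAY163909 0.5 mg/kg. Read-out was % drug-lever responding; only rats completing FR20 within 15 min were counted.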

Data set [18] deals with 5-HT2A receptor (Homo sapiens, UniProt P28223). Kind of data set: Displacement of [3H]-Ketanserin from recombinant human 5-HT2AR expressed in HEKT cell membranes at 10 uM after 90 mins by scintillation counting method relative to control. The following applies: probe [3H]-Ketanserin.

Calls of active or inactive are those of the source.

Chain of Alpha-2B adrenergic receptor (Homo sapiens) (P18089 whole entry): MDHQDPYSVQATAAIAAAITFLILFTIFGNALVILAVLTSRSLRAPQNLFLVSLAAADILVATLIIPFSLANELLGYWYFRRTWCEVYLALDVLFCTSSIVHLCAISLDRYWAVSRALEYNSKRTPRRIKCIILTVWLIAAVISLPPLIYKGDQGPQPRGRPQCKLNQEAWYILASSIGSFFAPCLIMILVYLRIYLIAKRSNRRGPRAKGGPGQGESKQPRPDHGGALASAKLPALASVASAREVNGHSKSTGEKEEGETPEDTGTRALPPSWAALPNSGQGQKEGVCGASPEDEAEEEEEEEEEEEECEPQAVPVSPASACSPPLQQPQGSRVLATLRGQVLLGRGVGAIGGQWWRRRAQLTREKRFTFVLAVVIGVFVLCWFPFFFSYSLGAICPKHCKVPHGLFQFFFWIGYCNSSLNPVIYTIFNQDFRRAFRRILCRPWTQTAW
Chain of 5-hydroxytryptamine receptor 6 (Homo sapiens) (P50406 whole entry): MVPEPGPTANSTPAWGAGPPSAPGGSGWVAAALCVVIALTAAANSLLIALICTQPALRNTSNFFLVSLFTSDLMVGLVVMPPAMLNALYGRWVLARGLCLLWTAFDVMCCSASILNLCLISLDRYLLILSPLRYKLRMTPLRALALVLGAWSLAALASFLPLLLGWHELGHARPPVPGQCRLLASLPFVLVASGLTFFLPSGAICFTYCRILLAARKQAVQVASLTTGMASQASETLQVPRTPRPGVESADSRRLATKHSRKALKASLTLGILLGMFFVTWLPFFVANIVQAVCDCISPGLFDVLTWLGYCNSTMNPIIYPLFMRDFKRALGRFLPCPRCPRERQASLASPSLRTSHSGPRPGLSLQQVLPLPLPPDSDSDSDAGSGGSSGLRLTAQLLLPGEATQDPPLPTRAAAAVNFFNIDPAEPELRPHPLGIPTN
Chain of 5-HT2B receptor (P41595 whole entry): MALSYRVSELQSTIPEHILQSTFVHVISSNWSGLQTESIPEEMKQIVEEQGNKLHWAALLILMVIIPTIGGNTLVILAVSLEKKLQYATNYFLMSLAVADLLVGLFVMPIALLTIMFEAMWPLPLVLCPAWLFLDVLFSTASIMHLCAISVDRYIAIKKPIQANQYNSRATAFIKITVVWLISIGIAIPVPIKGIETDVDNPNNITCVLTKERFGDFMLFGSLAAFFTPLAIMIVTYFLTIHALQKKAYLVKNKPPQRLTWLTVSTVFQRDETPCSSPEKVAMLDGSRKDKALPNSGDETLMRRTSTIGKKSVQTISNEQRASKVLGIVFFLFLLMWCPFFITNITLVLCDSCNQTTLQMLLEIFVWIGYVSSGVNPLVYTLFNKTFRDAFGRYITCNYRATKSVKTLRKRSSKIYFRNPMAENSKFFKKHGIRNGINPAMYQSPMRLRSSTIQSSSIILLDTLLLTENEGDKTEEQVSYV
Chain of 5-HT2A receptor (P28223 whole entry): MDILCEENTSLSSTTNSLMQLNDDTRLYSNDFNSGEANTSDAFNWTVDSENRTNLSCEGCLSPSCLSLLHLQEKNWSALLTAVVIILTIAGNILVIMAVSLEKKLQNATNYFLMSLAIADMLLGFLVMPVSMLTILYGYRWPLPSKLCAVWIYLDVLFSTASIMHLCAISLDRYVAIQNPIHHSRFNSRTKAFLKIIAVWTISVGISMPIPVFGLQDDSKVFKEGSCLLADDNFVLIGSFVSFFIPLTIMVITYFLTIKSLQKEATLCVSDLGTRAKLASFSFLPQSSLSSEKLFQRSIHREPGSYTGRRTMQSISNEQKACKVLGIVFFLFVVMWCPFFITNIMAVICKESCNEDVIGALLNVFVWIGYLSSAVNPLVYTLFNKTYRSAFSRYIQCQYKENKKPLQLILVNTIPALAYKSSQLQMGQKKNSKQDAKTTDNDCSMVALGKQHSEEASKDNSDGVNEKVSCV

Take `CCCCCCCCCCC[C@@H]1CCN[C@H](C(=O)NCC(O)CO)C1` (relative stereo): the result in [1] was inactive. Besides, the Activity result in data set [2] is given as “Non-Toxic”; in [12] it was “Non-Toxic”; in data set [17], 30%. The compound further had a volume of distribution (Vdss) in data set [3] of 35.07 L/kg. The F in data set [4] is recorded as 39.1%. The outcome in data set [5], in data set [7], in [11] and in [16] was Active. Moreover, the CL in data set [6] was 89.5 mL/min/kg. For the same compound, the “beta t1/2” value in [8] came to 6.59 h. In addition, the inhibition is 80.7% in [9] and 18.1% in data set [14]. For the same compound, the values for the inhibition at 1.5 h, 10 µM in data set [10] and in [18] were 15.1% and 37.1%, respectively. The same compound had a peak concentration (Cmax) in data set [13] of 68.1 ng/mL. Further, the maximal response (Emax) at 1 mg/kg in data set [15] was found to be 45%.
